Experimental data from PMC5298935 (The FEBS journal, 2016).
Like-named read-outs stand apart in the source and are kept apart here. Square brackets hold non-standard residues; d marks the D form. Peptide text beside a SMILES is read from it. pS = N[C@@H](COP(=O)(O)O)C(=O)O

Experiments:
Pin1-FL [1] = target: T1, Pin1-FL (Homo sapiens, UniProt Q13526); format: binding; conditions: B = C-terminal site
In short: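 Full-length Pin1 underwent reverse titration with dually phosphorylated peptides; HSQC perturbations in N and H dimensions were fit separately (fmincon). The multistate model added two bivalent states, each with its own Keq. Non-bivalent KD and bound shifts were fixed from single-site titrations. Residues needed distinct bound shifts per motif. Reduced chi-square used σH 0.00407 and σN 0.0205 ppm.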

Pin1-FL [2] = target: T1, Pin1-FL; experiment: Simulation of Pin1-FL binding at low micromolar concentrations
[3] = target: Pin1-FL (with 6X-His tag) (Homo sapiens, UniProt Q13526); experiment: Biolayer interferometry; format: binding
In short: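 Ni-NTA biosensors loaded with 10 μg/mL His-tagged full-length Pin1 for 600 s, quenched 300 s with buffer plus 10 mM imidazole and 25 μg/mL biotin. Association with singly or dually phosphorylated peptide at 80–1.25 μM for 600 s, then 600 s dissociation in buffer. Buffer: 10 mM HEPES, 20 mM NaCl, 0.1 mM TCEP, pH 7.4; 25°C. Pin1-free sensors served as nonspecific-binding reference.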

T1 sequence (Q13526 whole entry): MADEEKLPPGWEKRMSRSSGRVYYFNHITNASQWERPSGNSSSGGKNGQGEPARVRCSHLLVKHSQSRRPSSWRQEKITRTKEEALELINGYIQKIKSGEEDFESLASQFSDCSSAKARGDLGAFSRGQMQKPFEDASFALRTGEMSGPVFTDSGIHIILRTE
Sequence of Pin1-FL (with 6X-His tag) (Q13526 whole entry): as above

KeqB:WW (Fitted Keq^A:WW, Keq^B:WW and Δδbound for bivalent states) (Pin1-FL [1]; nitrogen dimension) | KeqB:WW (Fitted Keq^A:WW, Keq^B:WW and Δδbound for bivalent states) (Pin1-FL [1]; proton dimension) | ΔGequiv (change in Gibbs free energy) (Pin1-FL [2]; corresponds to the equivalent bimolecular KD at 20 μM peptide) [kcal/mol] | total fraction of bound Pin1 (Pin1-FL [2]; simulated, 20 μM peptide, total Pin1 ~0.5 μM, sum of all bound Pin1 species divided by total Pin1) | Kd [3] [nM] | Pin1 binding detected by biolayer interferometry ([3]; peptide 1.25-80 μM, BLI buffer pH 7.4, 25°C) | SMILES
0.02 | 0.43 | -7.49 | 0.85 | 1000 |  | CC(=O)N[C@@H](CCC(=O)O)C(=O)N[C@@H](C)C(=O)N[C@@H](CCC(=O)O)C(=O)N[C@@H](C)C(=O)N[C@@H](Cc1c[nH]c2ccccc12)C(=O)N[C@@H](COP(=O)(O)O)C(=O)N1CCC[C@H]1C(=O)N[C@@H](CCCNC(=N)N)C(=O)N[C@@H](CCCCN)C(=O)N[C@@H](CC(C)C)C(=O)N1CCC[C@H]1C(=O)N[C@@H](CO)C(=O)N[C@@H](CO)C(=O)N[C@@H](C)C(=O)N[C@@H](CO)C(=O)N[C@H](C(=O)N[C@@H](Cc1ccccc1)C(=O)N[C@@H](CC(C)C)C(=O)N[C@@H](COP(=O)(O)O)C(=O)N1CCC[C@H]1C(=O)N[C@@H](C)C(=O)N[C@@H](Cc1ccccc1)C(=O)N1CCC[C@H]1C(=O)NCC(N)=O)[C@@H](C)O [p131/p144] (Ac-EAEAW[pS]PRKLPSSASTFL[pS]PAFPG-NH2)
 |  |  |  |  | not measurable | CC(C)C[C@H](NC(=O)[C@H](Cc1ccccc1)NC(=O)[C@@H](NC(=O)[C@@H](N)CO)[C@@H](C)O)C(=O)N[C@@H](COP(=O)(O)O)C(=O)N1CCC[C@H]1C(=O)N[C@@H](C)C(=O)N[C@@H](Cc1ccccc1)C(=O)N1CCC[C@H]1C(=O)NCC(=O)O [p144] (H-STFL[pS]PAFPG-OH)
